{"source": "paper PMC3041204", "about": "(Diabetes Care, 2011)", "key": {"[1]": {"assay_type": "in vivo, patients with type 1 diabetes", "settings": "s.c., arithmetic mean; n = 21 (lispro), n = 16 (RHI); serum insulin RIA"}, "blood glucose": {"tested_on": "blood glucose", "assay": "Postprandial glycemic response to a standardized liquid test meal", "assay_type": "in vivo, patients with type 1 diabetes", "settings": "first 4 h after study drug administration", "outline": "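Single-blind crossover in adults with type 1 diabetes. Prandial insulin was withheld >8 h and basal insulin >12 h, and blood glucose was clamped to 100–120 mg/dL with IV glucose or insulin. After a 30-min baseline, staff gave an individually optimized SC abdominal insulin dose with or without hyaluronidase, then a liquid meal.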"}, "[2]": {"assay": "Safety: adverse events, hypoglycemia", "assay_type": "in vivo, patients with type 1 diabetes", "settings": "for patients with hypoglycemia (adverse event): generally mild or occasionally moderate, safety population; for number of subjects administered glucose for the treatment of hypoglycemia: intravenous glucose (20%) at investigator's discretion when blood glucose <60 mg/dL or symptoms"}}, "data": [{"substance": "insulin lispro", "values": [{"measurement": "fraction of insulin exposure >2 h after injection", "setting": "[1]", "value": 22, "unit": "%"}, {"measurement": "fraction of total insulin exposure within the first hour following injection", "setting": "[1]", "value": 39, "unit": "%"}, {"measurement": "total hyperglycemic excursions (area under the curve >140 mg/dL)", "setting": "blood glucose", "value": 526, "unit": "min ⋅ mg^−1 ⋅ mL^−1"}, {"measurement": "patients with hypoglycemia (adverse event)", "setting": "[2]", "value": "13 of 22"}, {"measurement": "number of subjects administered glucose for the treatment of hypoglycemia", "setting": "[2]", "value": "6 of 21"}]}, {"substance": "regular human insulin [RHI]", "values": [{"measurement": "total hyperglycemic excursions (area under the curve >140 mg/dL)", "setting": "blood glucose", "value": "1,238 min ⋅ mg^−1 ⋅ mL^−1"}, {"measurement": "patients with hypoglycemia (adverse event)", "setting": "[2]", "value": "16 of 21"}, {"measurement": "patients with mild injection-site erythema", "setting": "[2]; in vivo", "value": "two"}, {"measurement": "number of subjects administered glucose for the treatment of hypoglycemia", "setting": "[2]", "value": "12 of 21"}]}]}
